In ChEMBL document CHEMBL4196108, “5-Aroylindoles Act as Selective Histone Deacetylase 6 Inhibitors Ameliorating Alzheimer's Disease Phenotypes” (J Med Chem, 2018):
The source made the active and inactive calls. The calls are words filed in the database; no cut-off is given here.

Legend:
[1] = biological target: T1, Protein deacetylase HDAC6 (Mus musculus) (UniProt Q9Z2V5); experiment: Inhibition of HDAC6 in mouse Neuro-2a cells transfected with pCAX FLAG APP and pRK5-EGFP-Tau P301L plasmids assessed as inhibition of Tau P301L mutant phosphorylation at Ser404 residue at 1 uM after 24 hrs by Western blot analysis; assay type: cell-based
T1 sequence (whole entry): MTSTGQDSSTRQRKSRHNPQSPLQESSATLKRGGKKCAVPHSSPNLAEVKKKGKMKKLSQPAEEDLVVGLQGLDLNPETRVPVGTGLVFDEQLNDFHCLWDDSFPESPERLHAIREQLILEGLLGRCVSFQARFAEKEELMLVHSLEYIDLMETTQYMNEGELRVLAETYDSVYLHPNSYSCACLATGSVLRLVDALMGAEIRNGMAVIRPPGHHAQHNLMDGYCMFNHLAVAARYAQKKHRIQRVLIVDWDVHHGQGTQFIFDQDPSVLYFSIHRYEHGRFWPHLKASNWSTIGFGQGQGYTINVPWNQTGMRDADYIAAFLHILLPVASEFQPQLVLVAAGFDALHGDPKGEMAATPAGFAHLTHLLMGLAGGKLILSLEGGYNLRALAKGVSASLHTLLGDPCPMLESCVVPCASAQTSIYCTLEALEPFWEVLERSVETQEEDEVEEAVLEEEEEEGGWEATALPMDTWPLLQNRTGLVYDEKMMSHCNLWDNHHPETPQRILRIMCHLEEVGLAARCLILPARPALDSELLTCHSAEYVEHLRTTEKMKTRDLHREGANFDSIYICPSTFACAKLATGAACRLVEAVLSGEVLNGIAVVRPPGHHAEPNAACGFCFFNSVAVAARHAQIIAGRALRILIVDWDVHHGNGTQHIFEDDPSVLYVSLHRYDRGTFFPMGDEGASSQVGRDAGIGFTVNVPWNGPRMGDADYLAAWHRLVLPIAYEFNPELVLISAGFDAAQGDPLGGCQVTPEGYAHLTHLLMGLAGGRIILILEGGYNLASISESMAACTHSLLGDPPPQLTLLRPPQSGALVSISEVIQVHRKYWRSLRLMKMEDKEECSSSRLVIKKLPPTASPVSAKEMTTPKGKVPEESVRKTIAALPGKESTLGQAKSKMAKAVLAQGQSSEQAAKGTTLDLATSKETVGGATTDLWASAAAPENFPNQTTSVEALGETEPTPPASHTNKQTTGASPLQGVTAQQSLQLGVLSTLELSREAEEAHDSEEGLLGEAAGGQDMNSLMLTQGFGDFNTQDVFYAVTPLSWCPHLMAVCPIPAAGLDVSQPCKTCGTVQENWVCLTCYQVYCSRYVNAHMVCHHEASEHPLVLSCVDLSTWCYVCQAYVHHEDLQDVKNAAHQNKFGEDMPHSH
In short: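 SH-SY5Y or Neuro-2a cells cotransfected 24 h with pCAX APP695 and pRK5-EGFP-Tau P301L, then treated 24 h at 1 µM. 20 µg lysate protein immunoblotted for APP and phospho-tau Ser396/Ser404. Mean ± STD of three independent experiments; Student's t-test.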

[2] = biological target: T2, Protein deacetylase HDAC6 (Homo sapiens) (UniProt Q9UBN7); experiment: Inhibition of HDAC6 in human SH-SY5Y cells transfected with pCAX FLAG APP and pRK5-EGFP-Tau P301L plasmids assessed as increase in HSP70 protein expression at 1 uM after 24 hrs by Western blot analysis; assay type: cell-based
T2 sequence (whole entry): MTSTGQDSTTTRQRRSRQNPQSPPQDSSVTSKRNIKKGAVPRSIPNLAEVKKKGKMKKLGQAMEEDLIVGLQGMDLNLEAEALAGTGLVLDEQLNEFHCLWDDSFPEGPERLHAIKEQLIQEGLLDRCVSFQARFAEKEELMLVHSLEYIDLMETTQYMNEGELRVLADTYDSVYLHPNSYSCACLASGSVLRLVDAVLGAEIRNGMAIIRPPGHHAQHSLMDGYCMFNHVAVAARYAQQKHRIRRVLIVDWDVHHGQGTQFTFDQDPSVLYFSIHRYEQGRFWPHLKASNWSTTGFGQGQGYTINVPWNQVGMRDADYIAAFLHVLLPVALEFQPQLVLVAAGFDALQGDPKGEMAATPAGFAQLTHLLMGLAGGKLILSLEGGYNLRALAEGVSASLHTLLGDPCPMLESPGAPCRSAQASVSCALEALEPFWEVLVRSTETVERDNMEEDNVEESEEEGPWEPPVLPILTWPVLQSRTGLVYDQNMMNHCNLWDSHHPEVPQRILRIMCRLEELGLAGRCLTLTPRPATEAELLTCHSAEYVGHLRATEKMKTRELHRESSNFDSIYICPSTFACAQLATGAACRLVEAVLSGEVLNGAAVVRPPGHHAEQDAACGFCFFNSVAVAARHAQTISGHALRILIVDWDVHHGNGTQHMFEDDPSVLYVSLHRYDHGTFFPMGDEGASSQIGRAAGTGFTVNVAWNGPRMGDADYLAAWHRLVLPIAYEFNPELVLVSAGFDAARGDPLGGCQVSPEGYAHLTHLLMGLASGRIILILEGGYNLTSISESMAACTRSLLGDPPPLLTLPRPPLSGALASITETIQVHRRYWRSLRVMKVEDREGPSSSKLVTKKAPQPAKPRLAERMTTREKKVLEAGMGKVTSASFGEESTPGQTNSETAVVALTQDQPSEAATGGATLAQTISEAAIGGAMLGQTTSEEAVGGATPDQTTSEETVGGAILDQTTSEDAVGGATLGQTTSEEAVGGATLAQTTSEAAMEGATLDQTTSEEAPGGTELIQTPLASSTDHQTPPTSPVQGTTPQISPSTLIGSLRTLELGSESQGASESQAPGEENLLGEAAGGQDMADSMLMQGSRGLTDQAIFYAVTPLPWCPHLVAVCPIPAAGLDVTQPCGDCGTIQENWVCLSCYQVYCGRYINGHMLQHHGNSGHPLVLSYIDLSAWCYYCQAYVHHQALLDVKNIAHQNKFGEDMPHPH
In short: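 SH-SY5Y and Neuro-2a cells cotransfected 24 h with APP695/Tau P301L plasmids, treated 24 h at 1 µM (ACY-1215 reference). 30 µg lysate immunoprecipitated overnight at 4 °C with anti-HDAC6 or anti-acetyl-lysine antibodies plus protein A/G beads, run on 8% SDS-PAGE, probed for Hsp90; Hsp70 by immunoblot. Three independent experiments.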

[3] = biological target: T2, Protein deacetylase HDAC6 (Homo sapiens); experiment: Inhibition of HDAC6 in human SH-SY5Y cells transfected with pCAX FLAG APP and pRK5-EGFP-Tau P301L plasmids assessed as increase in coimmunoprecipitation of ubiquitin with phosphorylated tau at Ser396 residue at 1 uM after 24 hrs; assay type: cell-based
In short: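 In APP695/Tau P301L-cotransfected SH-SY5Y cells treated 24 h at 1 µM, lysates (30 µg) were immunoprecipitated with anti-ubiquitin antibody and protein A/G beads overnight at 4 °C, then immunoblotted for phospho-tau Ser396 after 8% SDS-PAGE.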

[4] = Toxicity in Balb/c mouse assessed as survival rate at 500 mg/kg, ip qd administered for 6 days followed by 1 week recovery (reference value: 100%); assay type: organism-based; conditions: in vivo

Compound: COc1ccc(C(=O)c2ccc3c(ccn3Cc3ccc(C(=O)NO)cc3)c2)cc1
- inhibition [1]: Active
- inhibition [2]: Active
- inhibition [3]: Active
- survival [4]: 100%
